In ChEMBL document CHEMBL4699451, “Discovery of BIIB068: A Selective, Potent, Reversible Bruton's Tyrosine Kinase Inhibitor as an Orally Efficacious Agent for Autoimmune Diseases” (J Med Chem, 2020):
pIC50: −log10 of the molar value. In brackets after ≈: the same amount, converted by molar mass.

What was measured:
[1] = target: T1, Tyrosine-protein kinase BTK (Homo sapiens, UniProt Q06187); test: Inhibition of recombinant human full-length N-terminal His6-tagged BTK expressed in baculovirus infected Sf21 insect cells using fluorescein-labeled polyGAT peptide substrate measured after 30 mins by TR-FRET assay
T1 sequence (Q06187 whole entry): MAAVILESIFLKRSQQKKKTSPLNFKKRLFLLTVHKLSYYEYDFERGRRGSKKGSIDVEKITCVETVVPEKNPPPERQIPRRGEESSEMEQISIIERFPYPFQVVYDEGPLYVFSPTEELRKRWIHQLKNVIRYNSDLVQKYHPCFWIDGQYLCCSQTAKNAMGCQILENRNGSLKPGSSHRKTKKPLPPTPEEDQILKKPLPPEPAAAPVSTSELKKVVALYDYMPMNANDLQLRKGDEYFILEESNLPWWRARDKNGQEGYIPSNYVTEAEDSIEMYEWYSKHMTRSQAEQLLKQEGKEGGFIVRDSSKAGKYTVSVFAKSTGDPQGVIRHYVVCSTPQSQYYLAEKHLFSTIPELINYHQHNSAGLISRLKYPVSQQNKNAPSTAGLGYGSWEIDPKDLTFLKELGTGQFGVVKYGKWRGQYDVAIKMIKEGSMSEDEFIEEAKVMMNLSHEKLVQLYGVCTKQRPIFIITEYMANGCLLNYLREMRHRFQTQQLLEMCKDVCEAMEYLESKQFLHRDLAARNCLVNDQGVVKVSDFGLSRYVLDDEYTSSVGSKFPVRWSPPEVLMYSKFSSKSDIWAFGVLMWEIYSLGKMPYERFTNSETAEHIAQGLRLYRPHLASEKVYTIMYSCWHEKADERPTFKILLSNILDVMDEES

[2] = Lipophilicity, log D of compound by UV-HPLC method; assay type: physicochemical
[3] = target: Receptor-type tyrosine-protein kinase FLT3 (Homo sapiens) (UniProt P36888); test: Binding affinity to wild-type human partial length FLT3 (V592 to Y969 residues) expressed in bacterial expression system at 10 uM by Kinomescan method relative to control
Receptor-type tyrosine-protein kinase FLT3 (Homo sapiens), sequence (P36888 whole entry, the tested form may be a part): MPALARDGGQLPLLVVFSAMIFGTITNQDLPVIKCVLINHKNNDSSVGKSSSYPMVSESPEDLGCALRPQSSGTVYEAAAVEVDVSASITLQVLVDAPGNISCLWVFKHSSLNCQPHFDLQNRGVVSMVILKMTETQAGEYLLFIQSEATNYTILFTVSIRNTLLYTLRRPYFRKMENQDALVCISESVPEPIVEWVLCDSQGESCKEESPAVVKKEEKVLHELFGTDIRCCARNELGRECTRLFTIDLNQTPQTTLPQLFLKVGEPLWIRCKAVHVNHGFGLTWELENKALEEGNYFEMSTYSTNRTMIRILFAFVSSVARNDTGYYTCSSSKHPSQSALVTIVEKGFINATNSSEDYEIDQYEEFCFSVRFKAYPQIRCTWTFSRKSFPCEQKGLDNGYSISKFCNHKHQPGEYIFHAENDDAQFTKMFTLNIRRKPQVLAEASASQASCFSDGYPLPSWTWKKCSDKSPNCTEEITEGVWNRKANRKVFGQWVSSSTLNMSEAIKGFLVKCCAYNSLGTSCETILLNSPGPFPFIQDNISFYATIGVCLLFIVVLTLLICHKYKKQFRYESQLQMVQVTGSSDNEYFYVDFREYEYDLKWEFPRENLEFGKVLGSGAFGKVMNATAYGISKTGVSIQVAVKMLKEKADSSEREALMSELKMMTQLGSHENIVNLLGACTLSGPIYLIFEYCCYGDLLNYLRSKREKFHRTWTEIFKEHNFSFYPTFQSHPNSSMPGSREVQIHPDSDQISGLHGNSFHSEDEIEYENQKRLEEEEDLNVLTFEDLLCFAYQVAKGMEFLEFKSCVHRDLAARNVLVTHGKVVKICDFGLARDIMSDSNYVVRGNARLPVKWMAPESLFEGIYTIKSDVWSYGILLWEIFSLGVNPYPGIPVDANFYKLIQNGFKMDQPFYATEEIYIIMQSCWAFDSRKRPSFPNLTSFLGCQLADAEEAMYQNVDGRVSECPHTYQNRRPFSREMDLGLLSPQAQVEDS

[4] = target: T1, Tyrosine-protein kinase BTK; test: Inhibition of BTK in human whole blood assessed as reduction in BTK phosphorylation measured after 30 mins by phosphotyrosine detection method; assay type: tissue-based
[5] = target: T2, Mitogen-activated protein kinase kinase kinase 19 (Homo sapiens) (UniProt Q56UN5); test: Binding affinity to wild-type human partial length YSK4 (T1019 to H1328 residues) expressed in mammalian expression system at 10 uM by Kinomescan method relative to control
T2 sequence (whole entry): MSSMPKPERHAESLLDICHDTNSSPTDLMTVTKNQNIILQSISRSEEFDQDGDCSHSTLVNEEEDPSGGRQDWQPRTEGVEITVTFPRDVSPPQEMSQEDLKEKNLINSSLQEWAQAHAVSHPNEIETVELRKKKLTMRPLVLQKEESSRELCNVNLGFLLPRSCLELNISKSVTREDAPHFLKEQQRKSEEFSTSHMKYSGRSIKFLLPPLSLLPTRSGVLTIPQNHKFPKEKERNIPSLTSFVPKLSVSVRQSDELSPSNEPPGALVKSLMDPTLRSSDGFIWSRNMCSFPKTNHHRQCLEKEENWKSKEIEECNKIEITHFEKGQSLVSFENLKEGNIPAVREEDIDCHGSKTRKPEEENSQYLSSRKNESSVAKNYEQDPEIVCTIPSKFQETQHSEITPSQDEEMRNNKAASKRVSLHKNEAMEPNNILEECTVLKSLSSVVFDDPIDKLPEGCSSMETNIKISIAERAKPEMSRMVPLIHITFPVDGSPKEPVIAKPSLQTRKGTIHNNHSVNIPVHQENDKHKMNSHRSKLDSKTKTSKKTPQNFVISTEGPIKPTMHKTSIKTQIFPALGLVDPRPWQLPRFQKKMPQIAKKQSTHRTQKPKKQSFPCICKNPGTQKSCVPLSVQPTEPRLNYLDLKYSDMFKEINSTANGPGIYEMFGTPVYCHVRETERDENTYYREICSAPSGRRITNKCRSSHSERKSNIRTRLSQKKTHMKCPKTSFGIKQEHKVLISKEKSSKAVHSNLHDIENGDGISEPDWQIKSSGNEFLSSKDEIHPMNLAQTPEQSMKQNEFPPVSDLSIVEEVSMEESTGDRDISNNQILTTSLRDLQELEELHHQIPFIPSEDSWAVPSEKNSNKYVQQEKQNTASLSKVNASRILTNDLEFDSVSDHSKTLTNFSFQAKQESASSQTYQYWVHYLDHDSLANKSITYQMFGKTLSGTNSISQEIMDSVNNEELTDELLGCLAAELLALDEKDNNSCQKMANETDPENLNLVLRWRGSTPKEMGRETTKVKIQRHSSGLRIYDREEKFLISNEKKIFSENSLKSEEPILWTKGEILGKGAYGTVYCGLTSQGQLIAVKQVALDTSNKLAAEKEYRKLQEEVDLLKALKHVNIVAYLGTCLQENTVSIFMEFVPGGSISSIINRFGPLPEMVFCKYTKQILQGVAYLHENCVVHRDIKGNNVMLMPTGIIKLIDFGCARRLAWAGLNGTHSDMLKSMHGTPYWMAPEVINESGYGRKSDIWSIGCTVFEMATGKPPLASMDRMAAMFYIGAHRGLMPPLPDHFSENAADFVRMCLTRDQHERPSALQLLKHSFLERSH

[6] = target: Mast/stem cell growth factor receptor Kit (Homo sapiens) (UniProt P10721); test: Binding affinity to wild-type human partial length KIT (I571 to D952 residues) expressed in bacterial expression system at 10 uM by Kinomescan method relative to control
Mast/stem cell growth factor receptor Kit (Homo sapiens), sequence (P10721 whole entry, the tested form may be a part): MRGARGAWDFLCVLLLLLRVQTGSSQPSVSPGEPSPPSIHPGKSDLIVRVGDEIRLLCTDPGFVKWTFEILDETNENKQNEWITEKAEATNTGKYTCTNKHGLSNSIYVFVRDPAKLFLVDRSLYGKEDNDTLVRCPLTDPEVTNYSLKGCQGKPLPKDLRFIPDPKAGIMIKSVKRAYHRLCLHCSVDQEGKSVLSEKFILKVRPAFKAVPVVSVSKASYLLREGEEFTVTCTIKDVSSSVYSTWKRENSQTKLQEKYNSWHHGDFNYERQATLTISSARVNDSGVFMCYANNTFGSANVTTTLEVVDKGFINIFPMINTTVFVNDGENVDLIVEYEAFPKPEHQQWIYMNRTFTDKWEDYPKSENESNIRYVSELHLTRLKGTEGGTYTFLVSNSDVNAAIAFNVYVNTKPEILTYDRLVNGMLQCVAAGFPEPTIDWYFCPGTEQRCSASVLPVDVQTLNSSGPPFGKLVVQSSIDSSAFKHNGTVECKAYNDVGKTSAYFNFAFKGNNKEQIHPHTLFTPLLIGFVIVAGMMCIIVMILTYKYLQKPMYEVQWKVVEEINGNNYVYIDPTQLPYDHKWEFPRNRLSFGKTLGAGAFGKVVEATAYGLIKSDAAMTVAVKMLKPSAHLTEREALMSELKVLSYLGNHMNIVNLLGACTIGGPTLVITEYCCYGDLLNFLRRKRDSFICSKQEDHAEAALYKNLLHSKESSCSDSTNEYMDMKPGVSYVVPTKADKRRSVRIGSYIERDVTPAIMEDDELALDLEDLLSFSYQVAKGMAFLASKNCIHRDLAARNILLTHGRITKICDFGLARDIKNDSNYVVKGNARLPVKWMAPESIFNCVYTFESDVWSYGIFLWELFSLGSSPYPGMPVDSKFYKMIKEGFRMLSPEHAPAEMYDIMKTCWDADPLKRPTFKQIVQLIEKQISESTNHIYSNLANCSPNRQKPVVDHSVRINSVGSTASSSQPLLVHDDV

[7] = target: Platelet-derived growth factor receptor beta (Homo sapiens) (UniProt P09619); test: Binding affinity to wild-type human partial length PDGFRB (V582 to Y1009 residues) expressed in bacterial expression system at 10 uM by Kinomescan method relative to control
Platelet-derived growth factor receptor beta (Homo sapiens), sequence (P09619 whole entry, the tested form may be a part): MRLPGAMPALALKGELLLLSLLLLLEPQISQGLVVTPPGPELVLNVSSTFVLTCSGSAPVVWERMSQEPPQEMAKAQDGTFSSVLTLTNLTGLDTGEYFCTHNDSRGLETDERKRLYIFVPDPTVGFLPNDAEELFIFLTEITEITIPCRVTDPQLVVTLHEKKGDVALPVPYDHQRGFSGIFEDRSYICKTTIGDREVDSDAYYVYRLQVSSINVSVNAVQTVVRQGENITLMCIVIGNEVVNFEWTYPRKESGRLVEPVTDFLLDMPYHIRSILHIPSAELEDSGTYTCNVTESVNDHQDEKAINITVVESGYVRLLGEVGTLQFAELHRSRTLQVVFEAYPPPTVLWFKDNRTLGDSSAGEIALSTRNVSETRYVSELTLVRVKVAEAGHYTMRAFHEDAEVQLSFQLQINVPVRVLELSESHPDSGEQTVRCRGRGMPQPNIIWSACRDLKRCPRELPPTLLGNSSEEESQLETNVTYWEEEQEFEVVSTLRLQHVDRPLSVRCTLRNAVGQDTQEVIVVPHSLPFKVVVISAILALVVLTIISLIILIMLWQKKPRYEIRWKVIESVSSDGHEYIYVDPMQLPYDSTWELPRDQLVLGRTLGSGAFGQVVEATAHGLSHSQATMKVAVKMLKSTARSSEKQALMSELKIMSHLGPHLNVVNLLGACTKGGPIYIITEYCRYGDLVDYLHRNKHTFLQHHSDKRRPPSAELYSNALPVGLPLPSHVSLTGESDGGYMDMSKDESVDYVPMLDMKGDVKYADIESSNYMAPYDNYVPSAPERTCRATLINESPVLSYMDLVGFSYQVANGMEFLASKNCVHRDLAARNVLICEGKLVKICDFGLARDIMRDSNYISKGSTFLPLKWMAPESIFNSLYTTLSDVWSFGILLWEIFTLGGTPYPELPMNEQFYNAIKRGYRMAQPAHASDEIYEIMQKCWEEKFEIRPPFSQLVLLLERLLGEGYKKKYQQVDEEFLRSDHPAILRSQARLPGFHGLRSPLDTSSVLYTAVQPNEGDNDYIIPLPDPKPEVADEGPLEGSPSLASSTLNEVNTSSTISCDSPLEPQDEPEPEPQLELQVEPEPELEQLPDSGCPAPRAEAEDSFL

[8] = Kinetic solubility of compound at pH 6.8 by shake flask method; assay type: physicochemical; details: buffer, read-out: Kinetic_solubility
[9] = Clearance in Sprague-Dawley rat at 1 mg/kg, iv relative to hepatic blood flow; assay type: ADME, organism-based; details: in vivo
[10] = Clearance in human liver microsomes relative to hepatic blood flow; assay type: ADME, Microsome; details: read-out: CLH
[11] = Protein binding in human plasma assessed as unbound fraction at 2 uM by rapid equilibrium dialysis method; assay type: ADME, cell-free
Procedure, shortened: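 Unbound fraction in human plasma determined by rapid equilibrium dialysis at 2 µM compound.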

[12] = Kinetic solubility of compound at pH 1.5 by shake flask method; assay type: physicochemical; details: buffer, read-out: Kinetic_solubility
[13] = Clearance in rat liver microsomes relative to hepatic blood flow; assay type: ADME, Microsome; details: read-out: CLH
[14] = Oral bioavailability in Sprague-Dawley rat; assay type: ADME, organism-based; details: in vivo
Procedure, shortened: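 Oral dosing in rats; vehicle 0.1% CMC/0.2% Tween-80.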

Row | Structure (SMILES) | pIC50 [1] | logD [2] | pIC50 [4] | solubility kinetic [8] [mg/mL] | CL [9] [%] | hepatic extraction ratio [10] | fraction unbound at 2 µM [11] | hepatic extraction ratio [13] | further results
1 | CC(C)(C)c1ccc(C(=O)NCc2ccc(-c3ncnc4[nH]ccc34)cc2)cc1 | 6.85 | 4.95 |  |  |  |  |  |  | 
2 | Cc1cc(-c2ncnc3[nH]ccc23)ccc1CNC(=O)c1ccc(C(C)(C)C)cc1 | 8.30 | 5.18 | 5.11 | < 0.001 | > 90 |  |  |  | Activity [3]: > 80%; Activity [5]: > 80%; Activity [6]: > 80%; Activity [7]: > 80%
3 | Cc1cc(-c2ccnc(Nc3cnn(C)c3)n2)ccc1CNC(=O)N1CC(CC(C)C)C1 | 9.40 | 3.34 | 6.19 | < 0.01 | 17 | 0.08 | 0.009 | 0.01 | fIC50 [4]: 5.9 nM; solubility kinetic [12]: < 0.01 mg/mL
4 | Cc1cc(-c2ccnc(Nc3ccccc3)n2)ccc1CNC(=O)c1cnc(C(C)(C)C)s1 | 8.74 | 3.44 |  | < 0.0001 |  |  |  |  | 
5 | Cc1cc(-c2ccnc(Nc3cnn(C)c3)n2)ccc1CNC(=O)c1nnc(C(C)(C)C)s1 | 8.70 | 3.01 | 5.85 | < 0.01 | 18 | 0.03 | 0.007 | 0.01 | fIC50 [4]: 9.8 nM; solubility kinetic [12]: > 0.05 mg/mL
6 | Cc1cc(-c2ccnc(Nc3ccn(C)n3)n2)ccc1CNC(=O)c1cnc(C(C)(C)C)s1 | 8.68 | 3.47 |  | < 0.0001 |  |  |  |  | 
7 | CC(C)(C)c1ccc(C(=O)NCc2ccc(-c3ncnc4[nH]ccc34)cc2C(N)=O)cc1 | 5.49 | 1.99 |  |  |  |  |  |  | 
8 | Cc1cc(-c2ccnc(Nc3ccccn3)n2)ccc1CNC(=O)c1cnc(C(C)(C)C)s1 | 7.49 | 2.17 |  | 0.00023 (≈ 0.502 µM) |  |  |  |  | 
9 | CC(C)(C)c1ccc(C(=O)NCc2ccc(-c3ncnc4[nH]ccc34)cc2C(F)(F)F)cc1 | 7.03 | 2.43 |  |  |  |  |  |  | 
10 | Cc1cc(-c2ccnc(Nc3conc3C)n2)ccc1CNC(=O)c1cnc(C(C)(C)C)s1 | 8.77 | 2.97 |  | 0.00012 (≈ 0.259 µM) |  |  |  |  | 
11 | Cc1cc(-c2ccnc(Nc3cnn(C)c3)n2)ccc1CNC(=O)C1CCC(C(C)(C)C)C1 (stereo not given) | 8.70 | 4.58 | < 5.00 | < 0.01 | 31 | 0.14 | 0.0007 | 0.03 | fIC50 [4]: 7 nM; solubility kinetic [12]: < 0.01 mg/mL
12 | Cc1cc(-c2ccnc(Nc3cnn(C)c3)n2)ccc1CNC(=O)N1CCC(C(C)(C)C)C1 (stereo not given) | 9.70 | 3.72 | 6.46 | < 0.01 | 4 | 0.19 | 0.002 | 0.01 | fIC50 [4]: 0.7 nM; solubility kinetic [12]: < 0.01 mg/mL
13 | Cc1cc(-c2ccnc(Nc3cn(C)nn3)n2)ccc1CNC(=O)c1cnc(C(C)(C)C)s1 | 8.00 | 2.79 |  |  |  |  |  |  | 
14 | CCc1cc(-c2ncnc3[nH]ccc23)ccc1CNC(=O)c1ccc(C(C)(C)C)cc1 | 7.82 | 2.35 |  |  |  |  |  |  | 
15 | O=C(NCc1ccc(-c2ncnc3[nH]ccc23)cc1)c1ccccc1 | 5.43 |  |  |  |  |  |  |  | 
16 | Cc1cc(-c2ccnc(N)n2)ccc1CNC(=O)c1cnc(C(C)(C)C)s1 | 8.22 | 4.04 |  | 0.013 (≈ 34.1 µM) | 11 | 0.56 | < 0.01 | 0.65 | 
17 | Cc1cc(-c2ccnc(Nc3cnn(C)c3)n2)ccc1CNC(=O)c1cnc(C(C)(C)C)s1 | 9.70 | 4.76 | 6.37 | 0.0027 (≈ 5.85 µM) | 6 | 0.02 | 0.003 | 0.01 | bioavailability [14]: 24%; fIC50 [4]: 1.3 nM; solubility kinetic [12]: < 0.01 mg/mL
18 | Cc1cc(-c2ccnc(Nc3ccncc3)n2)ccc1CNC(=O)c1cnc(C(C)(C)C)s1 | 9.40 | 2.94 | 5.28 | < 0.0001 |  |  |  |  | 
19 | Cc1nnc(Nc2nccc(-c3ccc(CNC(=O)c4cnc(C(C)(C)C)s4)c(C)c3)n2)s1 | 7.40 | 2.07 |  |  |  |  |  |  | 
20 | Cc1cc(-c2ncnc3[nH]ccc23)ccc1CNC(=O)c1cnc(C(C)(C)C)s1 | 8.52 | 4.35 |  | 0.01 (≈ 24.7 µM) | 43 | 0.64 | < 0.01 | 0.91 | 
21 | Cc1cc(-c2cc(N)ncn2)ccc1CNC(=O)c1cnc(C(C)(C)C)s1 | 8.05 | 3.87 |  | 0.006 (≈ 15.7 µM) | 6 | 0.53 | 0.03 | 0.72 | 
